Drawing on ChEMBL document CHEMBL2311425, “Histone deacetylase (HDAC) inhibitors with a novel connecting unit linker region reveal a selectivity profile for HDAC4 and HDAC5 with improved activity against chemoresistant cancer cells” (J Med Chem, 2013), this text covers IC50 for 2 compounds.

The target in one assay is T1, Histone deacetylase 11 (Homo sapiens, UniProt Q96DB2).
T1 sequence (Q96DB2 whole entry): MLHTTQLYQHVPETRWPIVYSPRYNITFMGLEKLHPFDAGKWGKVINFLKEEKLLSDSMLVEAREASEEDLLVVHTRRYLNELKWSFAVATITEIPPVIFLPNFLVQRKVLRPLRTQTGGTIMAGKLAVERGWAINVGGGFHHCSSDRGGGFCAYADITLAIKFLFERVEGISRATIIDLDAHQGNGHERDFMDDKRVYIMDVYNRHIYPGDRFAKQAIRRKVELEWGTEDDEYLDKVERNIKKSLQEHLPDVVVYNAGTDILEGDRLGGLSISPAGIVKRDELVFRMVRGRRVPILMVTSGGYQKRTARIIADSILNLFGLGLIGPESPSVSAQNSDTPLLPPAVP
Put plainly: Inhibition of human HDAC11 by fluorescence assay.

The next assay deals with T2, Histone deacetylase 8 (Homo sapiens, UniProt Q9BY41).
T2 sequence (Q9BY41 whole entry): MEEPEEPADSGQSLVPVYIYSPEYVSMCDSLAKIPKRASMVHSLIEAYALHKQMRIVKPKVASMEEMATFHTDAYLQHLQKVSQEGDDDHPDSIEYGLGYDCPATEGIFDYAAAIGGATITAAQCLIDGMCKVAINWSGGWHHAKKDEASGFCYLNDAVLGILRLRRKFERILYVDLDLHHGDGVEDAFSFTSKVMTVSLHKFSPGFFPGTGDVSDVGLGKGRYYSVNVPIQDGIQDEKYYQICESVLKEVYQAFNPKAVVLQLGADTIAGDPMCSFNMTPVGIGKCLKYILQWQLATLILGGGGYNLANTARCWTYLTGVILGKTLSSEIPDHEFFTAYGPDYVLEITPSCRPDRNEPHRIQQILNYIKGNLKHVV
Briefly: Inhibition of human HDAC8 by fluorescence assay.

For assay [1], the target named is T3, Protein deacetylase HDAC6 (Homo sapiens, UniProt Q9UBN7).
T3 sequence (Q9UBN7 whole entry): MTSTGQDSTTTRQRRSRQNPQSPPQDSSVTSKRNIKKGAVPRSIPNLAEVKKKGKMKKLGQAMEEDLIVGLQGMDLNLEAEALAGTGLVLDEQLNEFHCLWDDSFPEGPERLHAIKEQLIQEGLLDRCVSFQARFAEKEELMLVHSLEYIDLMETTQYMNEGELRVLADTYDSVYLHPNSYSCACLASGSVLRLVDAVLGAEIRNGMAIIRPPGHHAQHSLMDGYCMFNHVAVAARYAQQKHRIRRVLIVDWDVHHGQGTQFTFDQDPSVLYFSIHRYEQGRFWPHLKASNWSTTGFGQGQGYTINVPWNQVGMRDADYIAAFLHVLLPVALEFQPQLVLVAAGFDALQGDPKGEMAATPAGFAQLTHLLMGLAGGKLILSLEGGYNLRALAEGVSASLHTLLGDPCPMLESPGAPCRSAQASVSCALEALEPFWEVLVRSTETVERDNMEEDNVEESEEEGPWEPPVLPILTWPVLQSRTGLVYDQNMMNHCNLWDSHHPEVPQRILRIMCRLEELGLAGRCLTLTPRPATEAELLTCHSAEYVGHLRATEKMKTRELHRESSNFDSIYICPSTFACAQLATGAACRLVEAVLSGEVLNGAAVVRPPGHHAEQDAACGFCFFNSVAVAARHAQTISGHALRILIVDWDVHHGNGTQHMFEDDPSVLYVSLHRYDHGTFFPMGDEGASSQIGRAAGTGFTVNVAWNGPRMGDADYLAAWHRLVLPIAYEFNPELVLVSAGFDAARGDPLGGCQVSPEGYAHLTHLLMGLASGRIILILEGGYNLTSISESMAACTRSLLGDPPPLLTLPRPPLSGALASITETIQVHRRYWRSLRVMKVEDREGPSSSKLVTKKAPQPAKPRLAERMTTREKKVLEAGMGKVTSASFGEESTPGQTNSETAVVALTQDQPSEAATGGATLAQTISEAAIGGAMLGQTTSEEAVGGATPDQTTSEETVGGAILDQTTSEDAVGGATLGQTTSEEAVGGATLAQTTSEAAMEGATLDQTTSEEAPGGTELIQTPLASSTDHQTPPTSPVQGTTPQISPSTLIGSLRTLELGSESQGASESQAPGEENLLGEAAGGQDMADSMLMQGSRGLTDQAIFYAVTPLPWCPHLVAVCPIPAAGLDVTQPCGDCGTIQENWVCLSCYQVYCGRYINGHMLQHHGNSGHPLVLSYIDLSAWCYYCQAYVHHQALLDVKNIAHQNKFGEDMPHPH
Briefly: Inhibition of human HDAC6 by fluorescence assay.

Another assay deals with Histone deacetylase 5 (Homo sapiens, UniProt Q9UQL6). Briefly: Inhibition of human HDAC5 by fluorescence assay.
In another assay the target is Histone deacetylase 4 (Homo sapiens, UniProt P56524). Briefly: Inhibition of human HDAC4 by fluorescence assay.
A further assay addresses Histone deacetylase 2 (Homo sapiens, UniProt Q92769). Briefly: Inhibition of human HDAC2 by fluorescence assay.
The next assay has as its target Histone deacetylase 1 (Homo sapiens, UniProt Q13547). Put plainly: Inhibition of human HDAC1 by fluorescence assay.
The target of assay [2] is Histone deacetylase. Briefly: Inhibition of HDAC in cisplatin resistant human KYSE-510 cells after 18 hrs by fluorescence assay. In kind it is cell-based.
Assay [3] has as its target Histone deacetylase. Put plainly: Inhibition of HDAC in cisplatin sensitive human KYSE-510 cells after 18 hrs by fluorescence assay. In kind it is cell-based.
In assay [4] the target is Histone deacetylase. Briefly: Inhibition of HDAC in cisplatin resistant human CAL27 cells after 18 hrs by fluorescence assay. In kind it is cell-based. Conditions: cal-27.
Assay [5] deals with Histone deacetylase. Put plainly: Inhibition of HDAC in cisplatin sensitive human CAL27 cells after 18 hrs by fluorescence assay. In kind it is cell-based. Conditions: cal-27.
In assay [6] the target is Histone deacetylase. Briefly: Inhibition of HDAC in cisplatin resistant human MDA-MB-231 cells after 18 hrs by fluorescence assay. In kind it is cell-based.
Assay [7] deals with Histone deacetylase. Put plainly: Inhibition of HDAC in cisplatin sensitive human MDA-MB-231 cells after 18 hrs by fluorescence assay. In kind it is cell-based.
Assay [8] concerns KYSE-510. Briefly: Cytotoxicity against cisplatin sensitive human KYSE-510 cells after 72 hrs by MTT assay. In kind it is functional, cell-based. Conditions: KYSE-510, 72 h. (Tetrazolium assays rely on reduction of a dye to a coloured formazan, in cell work by metabolically active cells.)
The subject of assay [9] is KYSE-510. Briefly: Cytotoxicity against cisplatin resistant human KYSE-510 cells after 72 hrs by MTT assay. In kind it is functional, cell-based. Conditions: KYSE-510, 72 h.
The test system of assay [10] is CAL-27. Briefly: Cytotoxicity against cisplatin resistant human CAL27 cells after 72 hrs by MTT assay. In kind it is functional, cell-based. Conditions: CAL-27, 72 h.
Assay [11] has as its system CAL-27. Briefly: Cytotoxicity against cisplatin sensitive human CAL27 cells after 72 hrs by MTT assay. As to conditions: CAL-27, 72 h. In kind it is functional, cell-based.
Assay [12] relates to MDA-MB-231. Briefly: Cytotoxicity against cisplatin resistant human MDA-MB-231 cells after 72 hrs by MTT assay. In kind it is functional, cell-based. Conditions: MDA-MB-231, 72 h.
Assay [13] concerns MDA-MB-231. Briefly: Cytotoxicity against cisplatin sensitive human MDA-MB-231 cells after 72 hrs by MTT assay. In kind it is functional, cell-based. Conditions: MDA-MB-231, 72 h. The gist of the method:
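MDA-MB-231 (parental), 10 000 cells/well, in DMEM with 15% FCS at 37 °C, 5% CO2. Compounds added 24 h after seeding for 72 h. MTT (5 mg/mL in PBS) was added, formazan dissolved in DMSO, absorbance read at 544 and 690 nm. IC50 from four-parameter logistic fit of ≥3 experiments in triplicate.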

For assay [14], the target named is Histone deacetylase. Put plainly: Inhibition of HDAC in cisplatin resistant human A2780 cells after 18 hrs by fluorescence assay. In kind it is cell-based.
Assay [15] has as its target Histone deacetylase. Briefly: Inhibition of HDAC in human A2780 cells after 18 hrs by fluorescence assay. In kind it is cell-based.
The test system of a further assay is A2780. Put plainly: Cytotoxicity against human A2780 cells after 72 hrs by MTT assay. In kind it is functional, cell-based. As to conditions: A2780, 72 h.
Assay [16] deals with A2780 CisR (Homo sapiens). Put plainly: cells. Conditions: 72 h.

Chain of Histone deacetylase 5 (Q9UQL6 whole entry): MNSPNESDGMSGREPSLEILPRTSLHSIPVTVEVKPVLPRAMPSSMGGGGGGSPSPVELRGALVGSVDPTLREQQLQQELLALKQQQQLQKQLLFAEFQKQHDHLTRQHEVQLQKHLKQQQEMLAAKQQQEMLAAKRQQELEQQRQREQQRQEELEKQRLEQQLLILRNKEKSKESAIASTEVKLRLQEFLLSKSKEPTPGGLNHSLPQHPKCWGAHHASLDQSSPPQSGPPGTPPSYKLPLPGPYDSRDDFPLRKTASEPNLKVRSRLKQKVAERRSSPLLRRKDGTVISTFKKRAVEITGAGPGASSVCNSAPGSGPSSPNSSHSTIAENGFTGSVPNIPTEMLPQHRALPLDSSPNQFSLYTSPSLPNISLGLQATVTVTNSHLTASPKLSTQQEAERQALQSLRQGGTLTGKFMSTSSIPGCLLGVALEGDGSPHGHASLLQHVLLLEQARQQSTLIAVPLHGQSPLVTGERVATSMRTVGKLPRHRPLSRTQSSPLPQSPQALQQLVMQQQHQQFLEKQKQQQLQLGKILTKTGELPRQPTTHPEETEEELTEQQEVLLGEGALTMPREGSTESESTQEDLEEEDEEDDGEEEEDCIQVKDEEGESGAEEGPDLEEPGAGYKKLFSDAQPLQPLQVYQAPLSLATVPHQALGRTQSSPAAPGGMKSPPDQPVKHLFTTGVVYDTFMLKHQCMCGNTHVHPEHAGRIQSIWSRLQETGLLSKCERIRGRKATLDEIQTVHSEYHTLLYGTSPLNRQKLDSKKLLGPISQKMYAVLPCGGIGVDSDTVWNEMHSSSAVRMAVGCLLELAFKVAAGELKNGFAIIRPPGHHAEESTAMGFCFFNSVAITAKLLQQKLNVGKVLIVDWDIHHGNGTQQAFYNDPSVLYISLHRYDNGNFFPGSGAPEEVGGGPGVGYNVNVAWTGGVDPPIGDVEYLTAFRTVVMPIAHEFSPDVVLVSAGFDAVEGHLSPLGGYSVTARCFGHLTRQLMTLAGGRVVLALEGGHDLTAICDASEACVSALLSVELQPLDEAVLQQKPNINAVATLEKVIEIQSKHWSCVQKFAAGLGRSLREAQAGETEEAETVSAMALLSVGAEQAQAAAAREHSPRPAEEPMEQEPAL
Chain of Histone deacetylase 4 (P56524 whole entry): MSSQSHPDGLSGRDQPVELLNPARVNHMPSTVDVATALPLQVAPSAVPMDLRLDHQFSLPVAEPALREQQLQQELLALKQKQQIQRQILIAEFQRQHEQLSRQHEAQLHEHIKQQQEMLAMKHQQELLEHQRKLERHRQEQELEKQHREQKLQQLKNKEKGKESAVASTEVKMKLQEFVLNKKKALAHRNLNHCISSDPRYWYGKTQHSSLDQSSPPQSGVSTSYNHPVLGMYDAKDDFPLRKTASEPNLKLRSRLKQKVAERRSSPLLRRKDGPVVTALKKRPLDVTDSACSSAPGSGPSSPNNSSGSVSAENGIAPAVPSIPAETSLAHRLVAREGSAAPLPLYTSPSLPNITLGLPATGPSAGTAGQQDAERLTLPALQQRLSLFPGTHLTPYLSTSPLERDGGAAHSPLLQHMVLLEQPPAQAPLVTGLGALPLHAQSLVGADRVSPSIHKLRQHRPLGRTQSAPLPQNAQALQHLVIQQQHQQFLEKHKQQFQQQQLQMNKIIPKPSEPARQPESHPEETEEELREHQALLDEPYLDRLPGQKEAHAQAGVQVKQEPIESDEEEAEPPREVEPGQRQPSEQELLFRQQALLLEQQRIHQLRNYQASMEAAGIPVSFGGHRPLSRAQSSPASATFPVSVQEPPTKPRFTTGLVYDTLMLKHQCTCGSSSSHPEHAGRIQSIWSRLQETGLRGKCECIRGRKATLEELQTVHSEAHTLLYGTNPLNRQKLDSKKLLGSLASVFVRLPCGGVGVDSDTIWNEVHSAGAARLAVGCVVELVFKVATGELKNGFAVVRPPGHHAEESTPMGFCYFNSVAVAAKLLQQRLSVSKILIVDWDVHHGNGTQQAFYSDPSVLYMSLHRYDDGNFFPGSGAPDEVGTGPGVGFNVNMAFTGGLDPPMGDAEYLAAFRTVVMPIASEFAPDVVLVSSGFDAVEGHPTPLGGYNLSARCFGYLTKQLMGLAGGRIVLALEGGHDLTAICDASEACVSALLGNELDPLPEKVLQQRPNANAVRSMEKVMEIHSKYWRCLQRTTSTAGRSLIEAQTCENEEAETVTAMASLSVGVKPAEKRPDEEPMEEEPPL
Chain of Histone deacetylase 1 (Q13547 whole entry): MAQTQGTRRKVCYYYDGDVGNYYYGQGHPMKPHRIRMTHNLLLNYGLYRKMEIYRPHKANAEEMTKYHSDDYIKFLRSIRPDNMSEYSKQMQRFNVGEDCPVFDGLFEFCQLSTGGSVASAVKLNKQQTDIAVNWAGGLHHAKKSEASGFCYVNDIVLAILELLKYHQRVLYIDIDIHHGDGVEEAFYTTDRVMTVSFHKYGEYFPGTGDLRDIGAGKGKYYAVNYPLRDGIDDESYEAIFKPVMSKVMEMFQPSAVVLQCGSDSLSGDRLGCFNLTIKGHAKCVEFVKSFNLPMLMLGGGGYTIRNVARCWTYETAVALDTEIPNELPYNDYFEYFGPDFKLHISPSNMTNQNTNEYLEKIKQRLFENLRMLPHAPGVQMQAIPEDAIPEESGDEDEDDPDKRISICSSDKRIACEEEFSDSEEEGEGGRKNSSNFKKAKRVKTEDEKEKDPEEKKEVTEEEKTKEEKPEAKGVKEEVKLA
Chain of Histone deacetylase 2 (Q92769 whole entry): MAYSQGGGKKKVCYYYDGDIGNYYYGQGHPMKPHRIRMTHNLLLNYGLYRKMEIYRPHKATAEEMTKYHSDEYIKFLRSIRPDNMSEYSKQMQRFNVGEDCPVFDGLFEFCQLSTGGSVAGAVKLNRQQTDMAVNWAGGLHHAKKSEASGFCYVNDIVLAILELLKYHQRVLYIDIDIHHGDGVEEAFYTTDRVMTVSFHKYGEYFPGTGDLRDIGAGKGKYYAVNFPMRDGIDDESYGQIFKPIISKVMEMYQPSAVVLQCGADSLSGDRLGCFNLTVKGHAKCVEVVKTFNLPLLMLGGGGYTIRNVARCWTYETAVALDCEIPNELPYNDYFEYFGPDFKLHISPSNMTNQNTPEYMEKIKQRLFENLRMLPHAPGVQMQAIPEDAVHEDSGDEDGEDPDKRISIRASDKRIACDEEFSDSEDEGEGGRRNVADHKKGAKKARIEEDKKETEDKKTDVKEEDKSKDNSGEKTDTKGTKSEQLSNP

The term IC50 denotes the concentration that gives 50% inhibition. Lower therefore signals greater potency. `Cc1ccc(C(=O)NOCCCCCC(=O)NO)cc1C`: the 50% inhibitory concentration (IC50) against Histone deacetylase 11 worked out at 0.997 µM; on Histone deacetylase 8 it was 0.833 µM; in [1], 0.0181 µM; against Histone deacetylase 5, 0.0334 µM; on Histone deacetylase 4 it was 0.0826 µM; at Histone deacetylase 2, 0.944 µM. In addition, the IC50 at Histone deacetylase 1 worked out at 0.32 µM; against Histone deacetylase [2] it was 1.1 µM; against Histone deacetylase [3], 2.82 µM; at Histone deacetylase [4], 0.91 µM; against Histone deacetylase [5], 1.1 µM; against Histone deacetylase [6], 1.66 µM. The IC50 against Histone deacetylase [7] stood at 1.57 µM; with KYSE-510 [8], 10 µM; in the assay on KYSE-510 [9] it was 9.46 µM; with CAL-27 [10] it was 4.31 µM; in the assay with CAL-27 [11], 2.9 µM; in the assay with MDA-MB-231 [12] it was 3.77 µM. Further, the IC50 with MDA-MB-231 [13] worked out at 2.77 µM; on Histone deacetylase [14] it was 0.88 µM; at Histone deacetylase [15], 1.61 µM; in the assay on A2780, 1.54 µM; in assay [16], 1.78 µM.
As to `Cc1cccc(C(=O)NOCCCCCC(=O)NO)c1`, the IC50 on Histone deacetylase 11 came to 2.14 µM; on Histone deacetylase 8 it was 1.04 µM; in assay [1], 0.0269 µM; at Histone deacetylase 5 it was 0.00231 µM; on Histone deacetylase 4, 0.0163 µM; against Histone deacetylase 2, 1.39 µM. For the same compound, the 50% inhibitory concentration (IC50) on Histone deacetylase 1 was 0.341 µM; on Histone deacetylase [2], 1.13 µM; on Histone deacetylase [3], 2.62 µM; against Histone deacetylase [4] it was 0.88 µM; on Histone deacetylase [5] it was 1 µM; against Histone deacetylase [6], 1.28 µM. Moreover, the half-maximal inhibitory concentration (IC50) against Histone deacetylase [7] was found to be 1.41 µM; in the assay on KYSE-510 [8], 8.19 µM; in the assay with KYSE-510 [9], 8.21 µM; in the assay on CAL-27 [10], 3.72 µM; with CAL-27 [11] it was 2.97 µM; with MDA-MB-231 [12], 3.81 µM. Also, the concentration for half-maximal inhibition (IC50) in the assay with MDA-MB-231 [13] is 2.79 µM; at Histone deacetylase [14], 0.9 µM; against Histone deacetylase [15] it was 1.58 µM; in the assay with A2780 it was 2.1 µM; in assay [16] it was 2.25 µM.
